Laboratory results: ChEMBL document CHEMBL4251743, “Absolute Configuration and Pharmacology of the Poison Frog Alkaloid Phantasmidine” (J Nat Prod, 2018)
The source made the active and inactive calls. The rule behind the calls is not given here.

Tests used:
[1] = target: T1, Neuronal acetylcholine receptor; alpha4/beta2 (Homo sapiens, UniProt P17787+P43681); test: Agonist activity at human alpha4beta2 nAChR by cell-based rubidium flux assay
Method in brief: (§1)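 Stably transfected cells expressing rat α3β4 or human α4β2 nAChR were used near confluence. They were preloaded with 86Rb+, washed, stimulated with test agonist, and the medium was separated before lysis. Efflux was taken as medium counts over total counts. Results are the mean ± SEM of 3–4 independent experiments.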

Mus musculus [2] = test: Toxicity in iv dosed albino mouse measured after 1 hr; type: organism-based; conditions: in vivo
[3] = target: T2, Neuronal acetylcholine receptor; alpha4/beta2 (Rattus norvegicus) (UniProt P09483+P12390); test: Agonist activity at rat alpha4beta2 expressed in Xenopus oocytes at -60 mV holding potential by electrophysiology method relative to acetylcholine; type: cell-based
Method in brief: (§2)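 Defolliculated X. laevis oocytes were injected with about 50 nL of rat subunit mRNA at 1 μg/μL. For α3β2 and α4β2 the subunits were mixed 1:1. Recording was by two-electrode voltage clamp at −60 mV and about 24 °C, with perfusion in HEPES-buffered NaCl/KCl/CaCl2/MgCl2. Agonist was applied for 3–4 s every 4–5 min. Peak currents were normalised to 1 mM ACh (nAChR) or 10 μM mCPBG (5-HT3A) and fitted to the Hill equation.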

Mus musculus [4] = test: Toxicity in Swiss-Webster mouse assessed as death at 50 ug/kg, iv measured within 30 secs; type: organism-based; conditions: in vivo, 0.05 mg/kg, 0.5 min
Method in brief: (§3)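 Weanling male White Swiss-Webster mice (15–20 g) were fasted for 12 h. Compound in physiological buffered saline was given intravenously via the tail vein. Mice were then returned to their pens for observation of signs.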

Mus musculus [5] = test: Toxicity in Swiss-Webster mouse assessed as elevated respiration at 40 ug/kg, iv measured within 1 min; type: organism-based; conditions: in vivo, 0.04 mg/kg; method in brief: as §3
[6] = target: Neuronal acetylcholine receptor subunit alpha-7 (Rattus norvegicus) (UniProt Q05941); test: Agonist activity at rat alpha7 nAChR expressed in Xenopus oocytes at -60 mV holding potential by electrophysiology method relative to acetylcholine; type: cell-based; method in brief: as §2
Mus musculus [7] = test: Toxicity in Swiss-Webster mouse assessed as elevated respiration at 50 ug/kg, iv; type: organism-based; conditions: in vivo, 0.05 mg/kg; method in brief: as §3
[8] = target: T3, Neuronal acetylcholine receptor; alpha3/beta4 (Rattus norvegicus, UniProt P04757+P12392); test: Agonist activity at rat alpha3beta4 nAChR by cell-based rubidium flux assay; method in brief: as §1
Mus musculus [9] = test: Toxicity in Swiss-Webster mouse assessed as elevated respiration at 40 ug/kg, iv; type: organism-based; conditions: in vivo, 0.04 mg/kg; method in brief: as §3
Mus musculus [10] = test: Toxicity in iv dosed Swiss-Webster mouse; type: organism-based; conditions: in vivo; method in brief: as §3
Mus musculus [11] = test: Toxicity in Swiss-Webster mouse assessed as piloerection at 40 ug/kg, iv; type: organism-based; conditions: in vivo, 0.04 mg/kg; method in brief: as §3
[12] = target: T4, Neuronal acetylcholine receptor; alpha4/beta2 (Rattus norvegicus, UniProt P09483+P12390); test: Agonist activity at rat alpha4beta2 expressed in Xenopus oocytes at -60 mV holding potential by electrophysiology method; type: cell-based; method in brief: as §2
[13] = target: T4, Neuronal acetylcholine receptor; alpha4/beta2; test: Displacement of [3H]epibatidine from alpha4beta2 nAChR (unknown origin) expressed in HEK cell membranes after 4 hrs by liquid scintillation counting method
Method in brief: (§4)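 Incubation was 4 h at room temperature, followed by rapid filtration, washing and liquid scintillation counting. Nonspecific binding was defined with 300 μM nicotine. Values are the mean ± SEM of four measurements.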

[14] = target: T5, Neuronal acetylcholine receptor subunit alpha-7 (Rattus norvegicus, UniProt Q05941); test: Displacement of [3H]epibatidine from alpha7 nAChR (unknown origin) expressed in HEK cell membranes after 4 hrs by liquid scintillation counting method; method in brief: as §4
Homo sapiens [15] = organism: Homo sapiens; test: Selectivity ratio of EC50 for agonist activity at rat alpha3beta4 nAChR (unknown origin) to EC50 for agonist activity at alpha4beta2 nAChR (unknown origin)
Mus musculus [16] = test: Toxicity in Swiss-Webster mouse assessed as tonic-clonic seizures at 50 ug/kg, iv measured within 30 secs; type: organism-based; conditions: in vivo, 0.05 mg/kg, 0.5 min; method in brief: as §3
Mus musculus [17] = test: Toxicity in Swiss-Webster mouse assessed as piloerection at 40 ug/kg, iv measured within 1 min; type: organism-based; conditions: in vivo, 0.04 mg/kg; method in brief: as §3
[18] = target: Neuronal acetylcholine receptor; test: Displacement of [3H]epibatidine from rat forebrain nAChR after 4 hrs by liquid scintillation counting method; method in brief: as §4
Mus musculus [19] = test: Toxicity in Swiss-Webster mouse assessed as piloerection at 50 ug/kg, iv; type: organism-based; conditions: in vivo, 0.05 mg/kg; method in brief: as §3
Homo sapiens [20] = organism: Homo sapiens; test: Selectivity ratio of Ki for displacement of [3H]epibatidine from alpha3beta4 nAChR (unknown origin) expressed in HEK cell membranes to Ki for displacement of [3H]epibatidine from alpha4beta2 nAChR (unknown origin) expressed in HEK cell membranes
[21] = target: T5, Neuronal acetylcholine receptor subunit alpha-7; test: Agonist activity at rat alpha7 nAChR expressed in Xenopus oocytes at -60 mV holding potential by electrophysiology method; type: cell-based; method in brief: as §2
[22] = target: T1, Neuronal acetylcholine receptor; alpha4/beta2; test: Agonist activity at human alpha4beta2 nAChR by cell-based rubidium flux assay relative to 100 uM nicotine; method in brief: as §1
[23] = target: Neuronal acetylcholine receptor; alpha3/beta4 (Rattus norvegicus) (UniProt P04757+P12392); test: Agonist activity at rat alpha3beta4 nAChR by cell-based rubidium flux assay relative to 100 uM nicotine
Method in brief: as §1, with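 “counts. […]” for “counts.”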

Mus musculus [24] = test: Toxicity in Swiss-Webster mouse assessed as hyperactivity at 50 ug/kg, iv; type: organism-based; conditions: in vivo, 0.05 mg/kg; method in brief: as §3
[25] = target: T3, Neuronal acetylcholine receptor; alpha3/beta4; test: Displacement of [3H]epibatidine from alpha3beta4 nAChR (unknown origin) expressed in HEK cell membranes after 4 hrs by liquid scintillation counting method; method in brief: as §4
[26] = target: Neuronal acetylcholine receptor subunit alpha-7 (Rattus norvegicus) (UniProt Q05941); test: Agonist activity at rat alpha7 nAChR expressed in Xenopus oocytes at 10 uM at -60 mV holding potential by electrophysiology method in presence of methyllycaconitine; type: cell-based
[27] = target: T6, Neuronal acetylcholine receptor; alpha3/beta2 (Rattus norvegicus) (UniProt P04757+P12390); test: Agonist activity at rat alpha3beta2 expressed in Xenopus oocytes at 10 nM at -60 mV holding potential in presence of dihydro-beta-erythroidine by electrophysiology method; type: cell-based
Rattus norvegicus = organism: Rattus norvegicus; test: Selectivity ratio of EC50 for rat alpha7 nAChR expressed in Xenopus oocytes to EC50 rat alpha4beta2 expressed in Xenopus oocytes; type: cell-based
[28] = target: Neuronal acetylcholine receptor; alpha3/beta2 (Rattus norvegicus, UniProt P04757+P12390); test: Agonist activity at rat alpha3beta2 expressed in Xenopus oocytes at -60 mV holding potential by electrophysiology method; type: cell-based; method in brief: as §2
[29] = target: T7, 5-hydroxytryptamine receptor 3A (Rattus norvegicus) (UniProt P35563); test: Agonist activity at rat 5HT3A expressed in Xenopus oocytes at -60 mV holding potential by electrophysiology method relative to metachlorophenylbiguanide; type: cell-based; method in brief: as §2
T7 sequence (whole entry): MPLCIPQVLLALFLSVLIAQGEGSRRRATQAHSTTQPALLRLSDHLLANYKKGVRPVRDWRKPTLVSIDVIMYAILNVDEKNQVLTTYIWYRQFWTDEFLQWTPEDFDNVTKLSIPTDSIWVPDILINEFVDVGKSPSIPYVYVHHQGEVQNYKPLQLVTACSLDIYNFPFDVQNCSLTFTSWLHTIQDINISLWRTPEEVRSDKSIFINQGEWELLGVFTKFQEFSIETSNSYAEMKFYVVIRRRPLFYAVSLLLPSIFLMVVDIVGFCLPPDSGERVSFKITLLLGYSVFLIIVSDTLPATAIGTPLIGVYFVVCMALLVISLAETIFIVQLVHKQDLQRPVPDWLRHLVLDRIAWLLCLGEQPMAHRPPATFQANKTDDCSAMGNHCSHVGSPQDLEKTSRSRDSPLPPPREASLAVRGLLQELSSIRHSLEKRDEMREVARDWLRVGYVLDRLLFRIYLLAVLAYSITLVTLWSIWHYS

[30] = target: T8, 5-hydroxytryptamine receptor 3A (Rattus norvegicus, UniProt P35563); test: Agonist activity at rat 5HT3A expressed in Xenopus oocytes at -60 mV holding potential by electrophysiology method; type: cell-based; method in brief: as §2
T8 sequence (P35563 whole entry): T7 sequence (whole entry)

[31] = target: T7, 5-hydroxytryptamine receptor 3A (Rattus norvegicus); test: Agonist activity at rat 5HT3A expressed in Xenopus oocytes at 100 uM at -60 mV holding potential in presence of tropisetron by electrophysiology method; type: cell-based
Method in brief: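 Oocytes expressing rat 5-HT3A were held at −60 mV under two-electrode voltage clamp. Tropisetron (30 nM) was pre-applied for 2 min before 100 μM agonist was applied, with n=4.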

[32] = target: T6, Neuronal acetylcholine receptor; alpha3/beta2 (Rattus norvegicus); test: Agonist activity at rat alpha3beta2 expressed in Xenopus oocytes at -60 mV holding potential by electrophysiology method relative to acetylcholine; type: cell-based; method in brief: as §2
[33] = target: T2, Neuronal acetylcholine receptor; alpha4/beta2 (Rattus norvegicus); test: Agonist activity at rat alpha4beta2 expressed in Xenopus oocytes at 10 nM at -60 mV holding potential in presence of dihydro-beta-erythroidine by electrophysiology method; type: cell-based
Mus musculus [34] = test: Toxicity in Swiss-Webster mouse assessed as elevated respiration at 10 mg/kg, iv; type: organism-based; conditions: in vivo; method in brief: as §3
Mus musculus [35] = test: Toxicity in Swiss-Webster mouse assessed as piloerection at 10 mg/kg, iv; type: organism-based; conditions: in vivo; method in brief: as §3
Mus musculus [36] = test: Toxicity in Swiss-Webster mouse assessed as hyperactivity at 10 mg/kg, iv; type: organism-based; conditions: in vivo; method in brief: as §3

T1 sequence (P17787 whole entry): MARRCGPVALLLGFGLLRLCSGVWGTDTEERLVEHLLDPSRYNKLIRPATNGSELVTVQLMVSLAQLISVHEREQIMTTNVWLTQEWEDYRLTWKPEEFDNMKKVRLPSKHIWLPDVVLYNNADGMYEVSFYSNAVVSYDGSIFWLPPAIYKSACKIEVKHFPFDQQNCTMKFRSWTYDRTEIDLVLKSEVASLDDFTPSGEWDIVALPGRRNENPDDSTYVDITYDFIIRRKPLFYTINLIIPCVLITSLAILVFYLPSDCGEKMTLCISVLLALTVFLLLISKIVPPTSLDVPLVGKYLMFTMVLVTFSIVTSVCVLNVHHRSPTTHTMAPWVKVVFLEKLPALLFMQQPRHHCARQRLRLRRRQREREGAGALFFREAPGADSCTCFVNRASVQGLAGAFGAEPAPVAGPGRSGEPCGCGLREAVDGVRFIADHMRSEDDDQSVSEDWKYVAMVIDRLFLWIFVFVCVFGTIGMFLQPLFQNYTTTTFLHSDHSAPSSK
T1 sequence (P43681 whole entry): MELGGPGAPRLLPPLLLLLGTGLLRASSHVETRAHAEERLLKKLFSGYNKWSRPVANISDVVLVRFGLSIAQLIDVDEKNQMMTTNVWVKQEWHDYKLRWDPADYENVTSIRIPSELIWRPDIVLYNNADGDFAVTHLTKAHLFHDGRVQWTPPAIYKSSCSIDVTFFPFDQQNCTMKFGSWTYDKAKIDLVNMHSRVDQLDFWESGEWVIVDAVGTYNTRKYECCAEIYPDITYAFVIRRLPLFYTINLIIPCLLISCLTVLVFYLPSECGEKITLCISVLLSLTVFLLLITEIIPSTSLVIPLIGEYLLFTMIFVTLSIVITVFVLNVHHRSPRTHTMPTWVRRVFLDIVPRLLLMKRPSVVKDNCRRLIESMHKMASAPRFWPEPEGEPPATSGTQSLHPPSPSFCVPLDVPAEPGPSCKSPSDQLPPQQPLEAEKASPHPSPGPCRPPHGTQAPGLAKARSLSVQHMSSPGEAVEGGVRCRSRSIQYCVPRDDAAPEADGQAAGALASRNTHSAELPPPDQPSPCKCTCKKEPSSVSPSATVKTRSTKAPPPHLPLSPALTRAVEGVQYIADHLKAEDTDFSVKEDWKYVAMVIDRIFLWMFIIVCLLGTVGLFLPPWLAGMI
Neuronal acetylcholine receptor subunit alpha-7 (Rattus norvegicus), sequence (Q05941 whole entry): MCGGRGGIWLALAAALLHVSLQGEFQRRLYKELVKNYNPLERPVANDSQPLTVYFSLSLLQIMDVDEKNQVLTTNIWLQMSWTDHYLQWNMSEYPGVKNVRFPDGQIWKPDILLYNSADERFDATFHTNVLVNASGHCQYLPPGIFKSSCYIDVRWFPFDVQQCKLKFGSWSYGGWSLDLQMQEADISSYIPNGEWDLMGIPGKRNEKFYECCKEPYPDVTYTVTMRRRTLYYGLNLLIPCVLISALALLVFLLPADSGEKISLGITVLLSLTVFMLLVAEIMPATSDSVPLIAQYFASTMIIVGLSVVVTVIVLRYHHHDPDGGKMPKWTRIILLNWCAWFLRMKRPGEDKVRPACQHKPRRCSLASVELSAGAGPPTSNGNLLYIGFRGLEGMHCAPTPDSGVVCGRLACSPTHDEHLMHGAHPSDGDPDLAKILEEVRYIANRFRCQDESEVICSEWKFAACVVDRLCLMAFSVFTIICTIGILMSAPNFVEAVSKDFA
T5 sequence (Q05941 whole entry): as above
T3 sequence (P04757 whole entry): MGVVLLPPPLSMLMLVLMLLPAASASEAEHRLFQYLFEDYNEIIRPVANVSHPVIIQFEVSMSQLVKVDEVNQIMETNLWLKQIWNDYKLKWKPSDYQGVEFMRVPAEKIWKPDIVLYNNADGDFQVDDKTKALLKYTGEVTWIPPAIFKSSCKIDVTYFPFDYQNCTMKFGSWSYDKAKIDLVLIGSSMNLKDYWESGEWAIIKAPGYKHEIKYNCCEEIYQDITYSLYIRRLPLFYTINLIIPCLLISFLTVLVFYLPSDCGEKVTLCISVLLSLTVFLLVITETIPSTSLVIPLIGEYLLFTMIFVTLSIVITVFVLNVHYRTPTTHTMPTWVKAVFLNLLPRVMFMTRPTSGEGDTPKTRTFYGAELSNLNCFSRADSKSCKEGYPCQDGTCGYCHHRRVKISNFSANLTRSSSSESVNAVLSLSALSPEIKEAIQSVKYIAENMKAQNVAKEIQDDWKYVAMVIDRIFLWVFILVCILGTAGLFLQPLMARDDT
T3 sequence (P12392 whole entry): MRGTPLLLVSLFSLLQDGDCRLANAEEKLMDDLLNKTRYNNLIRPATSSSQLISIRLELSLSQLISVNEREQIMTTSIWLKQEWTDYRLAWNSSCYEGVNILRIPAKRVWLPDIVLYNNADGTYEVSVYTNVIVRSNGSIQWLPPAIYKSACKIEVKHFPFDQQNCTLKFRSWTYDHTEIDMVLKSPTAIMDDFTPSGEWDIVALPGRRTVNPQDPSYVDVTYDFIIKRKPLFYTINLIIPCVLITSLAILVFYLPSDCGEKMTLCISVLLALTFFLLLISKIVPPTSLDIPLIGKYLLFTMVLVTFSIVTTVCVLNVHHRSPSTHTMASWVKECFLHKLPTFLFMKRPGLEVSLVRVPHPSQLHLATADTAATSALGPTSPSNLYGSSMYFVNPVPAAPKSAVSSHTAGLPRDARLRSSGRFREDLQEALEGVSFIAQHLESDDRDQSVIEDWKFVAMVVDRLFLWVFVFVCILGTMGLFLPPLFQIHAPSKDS
T4 sequence (P09483 whole entry): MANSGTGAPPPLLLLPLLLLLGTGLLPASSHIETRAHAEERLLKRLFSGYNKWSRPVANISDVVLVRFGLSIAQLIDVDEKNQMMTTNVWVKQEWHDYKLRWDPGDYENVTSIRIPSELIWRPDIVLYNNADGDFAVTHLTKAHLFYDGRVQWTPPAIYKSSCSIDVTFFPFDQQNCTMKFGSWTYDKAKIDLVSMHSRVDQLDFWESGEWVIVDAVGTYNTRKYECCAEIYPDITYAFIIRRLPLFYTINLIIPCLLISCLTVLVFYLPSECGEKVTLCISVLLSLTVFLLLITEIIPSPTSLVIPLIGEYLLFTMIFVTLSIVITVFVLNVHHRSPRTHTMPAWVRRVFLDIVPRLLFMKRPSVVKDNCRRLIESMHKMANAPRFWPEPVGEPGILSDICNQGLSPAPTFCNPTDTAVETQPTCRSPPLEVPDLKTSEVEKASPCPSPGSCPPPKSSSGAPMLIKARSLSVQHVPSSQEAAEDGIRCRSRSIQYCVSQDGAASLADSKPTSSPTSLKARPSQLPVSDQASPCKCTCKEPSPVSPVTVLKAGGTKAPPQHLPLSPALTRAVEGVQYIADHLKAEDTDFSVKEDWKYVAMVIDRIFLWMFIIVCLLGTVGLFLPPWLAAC
T4 sequence (P12390 whole entry): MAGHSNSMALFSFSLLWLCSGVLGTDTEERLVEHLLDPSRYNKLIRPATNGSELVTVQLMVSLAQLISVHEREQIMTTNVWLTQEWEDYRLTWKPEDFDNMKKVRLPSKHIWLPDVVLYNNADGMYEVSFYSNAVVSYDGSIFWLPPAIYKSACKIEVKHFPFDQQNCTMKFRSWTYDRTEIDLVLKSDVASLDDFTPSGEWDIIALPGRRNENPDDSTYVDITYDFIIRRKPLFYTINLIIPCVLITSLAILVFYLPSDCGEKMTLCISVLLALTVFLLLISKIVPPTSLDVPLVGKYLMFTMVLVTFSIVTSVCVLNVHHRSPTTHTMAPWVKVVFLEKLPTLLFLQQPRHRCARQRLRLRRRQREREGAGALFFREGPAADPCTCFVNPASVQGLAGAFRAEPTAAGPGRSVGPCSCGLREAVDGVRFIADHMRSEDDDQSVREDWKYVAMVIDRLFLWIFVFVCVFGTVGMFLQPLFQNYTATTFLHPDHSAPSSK
Neuronal acetylcholine receptor; alpha3/beta2, sequence (P04757 whole entry): as the sequence (P04757 whole entry) above
Neuronal acetylcholine receptor; alpha3/beta2, sequence (P12390 whole entry): as the sequence (P12390 whole entry) above

| Structure (SMILES) | EC50 [1] [µM] | LD50 (Mus musculus [2]) [mg/kg] | Imax [3] [%] | Imax [6] [%] | EC50 [8] [µM] | LD50 (Mus musculus [10]) [mg/kg] | EC50 [12] [µM] | Ki [13] [µM] | Ki [14] [µM] | Ratio EC50 (Homo sapiens [15]) | Ki [18] [µM] | Ratio Ki (Homo sapiens [20]) | EC50 [21] [µM] | Emax [22] [%] | Emax [23] [%] | Ki [25] [µM] | further results |
| --- | --- | --- | --- | --- | --- | --- | --- | --- | --- | --- | --- | --- | --- | --- | --- | --- | --- |
| CN1CCC[C@H]1c1ccccc1 | 2.1 | 0.3 | – | – | – | – | – | – | – | – | – | – | – | – | – | – | – |
| Clc1ccc2c(n1)O[C@]13CC[C@H]1NC[C@H]23 | 0.2 | – | 0.37 | 1.1 | 0.57 | 0.072 | 0.0015 | 0.00027 | 0.0044 | 2.9 | 0.00087 | 34 | 4 | 45 | 91 | 0.0091 | Activity (Mus musculus [4]): Toxic; Activity (Mus musculus [5]): Non-Toxic; Activity (Mus musculus [7]): Toxic; Activity (Mus musculus [9]): Toxic; Activity (Mus musculus [11]): Toxic; Activity (Mus musculus [16]): Toxic; Activity (Mus musculus [17]): Non-Toxic; Activity (Mus musculus [19]): Toxic; Activity (Mus musculus [24]): Toxic |
| Clc1ccc2c(n1)OC13CCC1NCC23 (racemic) | 0.2 | – | 0.32 | 1.08 | 0.75 | 0.27 | 0.0031 | 0.00035 | 0.0054 | 3.7 | 0.0011 | 31 | 9.9 | 42 | 91 | 0.011 | Activity [26]: inactive; Activity [27]: inactive; Ratio EC50 (Rattus norvegicus): 3200; EC50 [28]: 19 µM; Imax [29]: 0.79%; EC50 [30]: 29 µM; Activity [31]: inactive; Imax [32]: 0.25%; Activity [33]: inactive |
| Clc1ccc(C2CC3CCC2N3)cn1 (racemic) [EPIBATIDINE] | – | – | – | – | – | 0.0015 | – | – | – | – | – | – | – | 135 | 114 | – | – |
| O=c1cccc2n1C[C@@H]1CNC[C@H]2C1 [CYTISINICLINE] | – | 1.73 | – | – | – | – | – | – | – | – | – | – | – | – | – | – | – |
| Clc1ccc2c(n1)O[C@@]13CC[C@@H]1NC[C@@H]23 [PHANTASMIDINE] | 56 | – | 0.43 | 1.02 | 27 | > 10 | 0.045 | 0.012 | 0.13 | 0.49 | 0.029 | 33 | 21 | 110 | 53 | 0.39 | Activity (Mus musculus [34]): Toxic; Activity (Mus musculus [35]): Toxic; Activity (Mus musculus [36]): Toxic |
